Results as given in ChEMBL document CHEMBL4152387, “Discovery of a Potent Grp94 Selective Inhibitor with Anti-Inflammatory Efficacy in a Mouse Model of Ulcerative Colitis” (J Med Chem, 2018).
Active and inactive are the calls of the source. The rule behind the calls is not given here.

Tests used:
[1] = organism: Canis lupus familiaris; assay: Binding affinity to dog His-tagged biotinylated GRP94 N41 deletion mutant (69 to 337 residues) expressed in Escherichia coli BL21star (DE3) assessed as dissociation constant by biolayer interferometry
How it was run: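 His-tagged Grp94N biotinylated at one molar ratio in PBS pH 7.4, dialysed overnight, loaded at 400 nM on streptavidin biosensors after 10 min prewetting in PBS, 0.05% BSA, 0.01% Tween-20. Four compound concentrations in this buffer tested; binding recorded at 30 °C by biolayer interferometry.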

[2] = test system: Mus musculus; assay: Anti-inflammatory activity in C57BL/6 mouse model of DSS-induced ulcerative colitis assessed reduction in p65 expression in colonic tissues at 10 to 30 mg/kg, ip qd co-administrated with DSS measured on day 7 post dose; type: functional, organism-based
How it was run: (§1)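 DSS colitis in male C57BL/6 mice (3% DSS, 7 days, ip qd 10 or 30 mg/kg, vehicle controls); colons flash-frozen at day 7, homogenized in lysis buffer with protease/phosphatase inhibitors. Equal protein by BCA run on SDS-PAGE, PVDF, 1% BSA block, primary antibodies 37 °C 1 h then 4 °C overnight, DyLight 800 secondary, infrared scan; β-actin loading control.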

[3] = organism: Canis lupus familiaris; assay: Binding affinity to dog GST-tagged GRP94 N41 deletion mutant (69 to 337 residues) expressed in Escherichia coli BL21star (DE3) at 40 uM by NMR based CPMG assay
[4] = test system: Mus musculus; assay: Subacute toxicity in C57BL/6 mouse assessed as effect on kidneys at 30 to 90 mg/kg, ip qd for 2 weeks by hematoxylin and eosin staining analysis; type: organism-based; settings: in vivo, 336 h
[5] = test system: Mus musculus; assay: Anti-inflammatory activity in ip dosed C57BL/6 mouse model of DSS-induced ulcerative colitis assessed reduction in TNFalpha levels in colonic tissues co-administrated once daily with DSS measured on day 7 post dose by ELISA; type: functional, organism-based
How it was run: (§2)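 DSS colitis in male C57BL/6 mice (3% DSS in water, 7 days, ip qd co-dosing, vehicle controls). Serum and colons taken at sacrifice on day 7; colon homogenate supernatants and serum assayed for mouse TNFα and IL-6 by ELISA kits; n = 5 samples per group.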

[6] = test system: Mus musculus; assay: Subacute toxicity in C57BL/6 mouse assessed as effect on spleen at 30 to 90 mg/kg, ip qd for 2 weeks by hematoxylin and eosin staining analysis; type: organism-based; settings: in vivo, 336 h
[7] = test system: Mus musculus; assay: Anti-inflammatory activity in C57BL/6 mouse model of DSS-induced ulcerative colitis assessed reduction in TLR2 expression in colonic tissues at 10 to 30 mg/kg, ip qd co-administrated with DSS measured on day 7 post dose; type: functional, organism-based; how it was run: as §1
[8] = test system: Mus musculus; assay: Anti-inflammatory activity in ip dosed C57BL/6 mouse model of DSS-induced ulcerative colitis assessed reduction in IL6 levels in serum co-administrated once daily with DSS measured on day 7 post dose by ELISA; type: functional, organism-based; how it was run: as §2
[9] = test system: Mus musculus; assay: Subacute toxicity in C57BL/6 mouse assessed as effect on liver at 30 to 90 mg/kg, ip qd for 2 weeks by hematoxylin and eosin staining analysis; type: organism-based; settings: in vivo, 336 h
[10] = test system: Mus musculus; assay: Anti-inflammatory activity in C57BL/6 mouse model of DSS-induced ulcerative colitis assessed reduction in body weight loss at 10 to 30 mg/kg, ip qd co-administrated with DSS measured until day 7 post dose; type: functional, organism-based
How it was run: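 Male C57BL/6 mice (20−22 g), n = 8 per group, 3% DSS in drinking water for 7 days with ip qd dosing at 10 or 30 mg/kg; vehicle for normal and disease controls. Body weight, stool consistency and rectal bleeding recorded daily; DAI scored from weight loss, stool consistency and stool blood.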

[11] = test system: Mus musculus; assay: Subacute toxicity in C57BL/6 mouse assessed as body weight loss at 30 to 90 mg/kg, ip qd for 2 weeks measured every other day; type: organism-based; settings: in vivo, 336 h
[12] = test system: Mus musculus; assay: Anti-inflammatory activity in C57BL/6 mouse model of DSS-induced ulcerative colitis assessed reduction in colon shortening at 10 to 30 mg/kg, ip qd co-administrated with DSS measured on day 7 post dose; type: functional, organism-based
How it was run: (§3)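 Male C57BL/6 mice (20−22 g), n = 8 per group, 3% DSS in drinking water 7 days plus ip qd dosing at 10 or 30 mg/kg; vehicle controls. Sacrificed at day 7, colons collected; colon length measured and H&E-stained colon sections examined.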

[13] = target: T1, Heat shock protein HSP 90-alpha (Homo sapiens, UniProt P07900); assay: Inhibition of HSP90alpha in human PANC1 cells assessed as akt degradation at 1 to 5 uM after 36 hrs by Western blot analysis; type: cell-based
How it was run: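 Panc-1 cells treated 36 h; total protein lysate with protease/phosphatase inhibitors; equal protein by BCA on SDS-PAGE, PVDF, Western blot for Hsp70 and Akt, β-actin loading control; AT13387 reference.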

[14] = test system: Mus musculus; assay: Anti-inflammatory activity in ip dosed C57BL/6 mouse model of DSS-induced ulcerative colitis assessed reduction in TNFalpha levels in serum co-administrated once daily with DSS measured on day 7 post dose by ELISA; type: functional, organism-based; how it was run: as §2
[15] = test system: Mus musculus; assay: Subacute toxicity in C57BL/6 mouse assessed as behavioral abnormalities at 30 to 90 mg/kg, ip qd for 2 weeks; type: organism-based; settings: in vivo, 336 h
[16] = target: T1, Heat shock protein HSP 90-alpha; assay: Binding affinity to human His-tagged HSP90alpha N-terminal domain (1 to 236 residues) expressed in Escherichia coli BL21star (DE3) association constant by biolayer interferometry; settings: read-out: K
How it was run: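 Biotinylated His-tagged N-terminal protein, labelled in PBS pH 7.4 at one molar ratio with excess biotin removed by overnight dialysis, was loaded at 400 nM final onto streptavidin biosensors pre-wetted 10 min in kinetics buffer (PBS, 0.05% BSA, 0.01% Tween-20). Four compound concentrations in kinetics buffer were then tested for binding, with all data collected at 30 °C.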

[17] = target: Endoplasmin (Homo sapiens, UniProt P14625); assay: Inhibition of GRP94 in human PANC1 cells assessed as down-regulation of integrin alpha2 levels after 36 hrs by Western blot analysis; type: cell-based
Sequence of Endoplasmin (P14625 whole entry): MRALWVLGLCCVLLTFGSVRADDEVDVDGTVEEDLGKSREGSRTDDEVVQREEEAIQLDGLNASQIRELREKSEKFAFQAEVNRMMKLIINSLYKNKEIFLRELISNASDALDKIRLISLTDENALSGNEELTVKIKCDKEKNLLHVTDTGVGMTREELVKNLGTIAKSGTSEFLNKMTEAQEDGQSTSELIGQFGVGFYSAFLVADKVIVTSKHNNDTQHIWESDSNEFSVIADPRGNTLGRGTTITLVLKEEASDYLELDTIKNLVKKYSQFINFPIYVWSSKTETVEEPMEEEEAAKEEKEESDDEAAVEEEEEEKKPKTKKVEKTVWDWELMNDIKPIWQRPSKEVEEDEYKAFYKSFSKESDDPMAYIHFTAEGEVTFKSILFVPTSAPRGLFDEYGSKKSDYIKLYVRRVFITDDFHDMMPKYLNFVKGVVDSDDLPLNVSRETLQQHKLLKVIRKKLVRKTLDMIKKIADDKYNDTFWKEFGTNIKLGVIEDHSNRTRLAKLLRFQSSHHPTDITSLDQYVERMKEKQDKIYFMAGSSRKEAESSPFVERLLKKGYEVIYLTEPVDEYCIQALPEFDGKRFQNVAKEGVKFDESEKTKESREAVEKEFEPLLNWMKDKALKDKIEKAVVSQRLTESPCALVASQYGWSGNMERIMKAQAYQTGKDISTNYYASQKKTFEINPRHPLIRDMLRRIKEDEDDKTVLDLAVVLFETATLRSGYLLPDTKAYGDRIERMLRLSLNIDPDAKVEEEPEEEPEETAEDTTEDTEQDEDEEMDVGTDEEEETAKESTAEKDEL
How it was run: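 Panc-1 cells treated 36 h at indicated concentrations; cell surface protein extracted with a membrane-fractionation kit; Western blot for integrin α2 and αL with β-actin loading control, infrared fluorescent secondary detection.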

[18] = test system: Mus musculus; assay: Anti-inflammatory activity in C57BL/6 mouse model of DSS-induced ulcerative colitis assessed reduction in colonic tissue damage at 10 to 30 mg/kg, ip qd co-administrated with DSS measured on day 7 post dose; type: functional, organism-based; how it was run: as §3
[19] = Ratio of Kd for human His-tagged biotinylated HSP90alpha N-terminal domain (1 to 236 residues) to Kd for dog His-tagged biotinylated GRP94 N41 deletion mutant (69 to 337 residues)
[20] = test system: Mus musculus; assay: Anti-inflammatory activity in C57BL/6 mouse model of DSS-induced ulcerative colitis assessed reduction in TLR9 expression in colonic tissues at 10 to 30 mg/kg, ip qd co-administrated with DSS measured on day 7 post dose; type: functional, organism-based; how it was run: as §1
[21] = test system: Mus musculus; assay: In-vivo inhibition of HSP90/HSP70 pathway in C57BL/6 mouse model of DSS-induced ulcerative colitis assessed as effect on Akt expression in colonic tissues at 10 to 30 mg/kg, ip qd co-administrated with DSS measured on day 7 post dose; type: organism-based; how it was run: as §1

CC(C)c1ccc(-c2ccc(N[C@H]3CC[C@H](O)CC3)c(C(N)=O)c2)cc1
K [1]: 1.25 ×10⁻² /s | Activity [2]: Active | Activity [3]: Active | Activity [4]: Non-Toxic | Activity [5]: Dose-dependent effect | Activity [6]: Non-Toxic | Activity [7]: Active | Activity [8]: Dose-dependent effect | Activity [9]: Non-Toxic | Activity [10]: Active | Activity [11]: Non-Toxic | Activity [12]: inactive | inhibition (INH) [13]: Not Active | Activity [14]: Dose-dependent effect | Activity [15]: Non-Toxic | kon [16]: 1680 M⁻¹ s⁻¹ | inhibition [17]: Dose-dependent effect | Activity [18]: inactive | Ratio [19]: > 1000 | Activity [20]: Active | Activity [21]: Non-Toxic
